# Screening data as filed in PubChem BioAssay.
# This is a sample that favours compounds with a hit; in the whole collection about 7.2% have one here.
# hDAT+cocaine – changed human dopamine transporter uptake under cocaine IC80; Q01959; hit rate 1.3% among 110,000; LLC-PK1 hDAT cells, [14C]-dopamine uptake with cocaine IC80; actives deviate in either direction; B-score at 10 µM; AID 449768;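 active = Z score or B-score, a plate-position-corrected score, falls beyond the plate's 99.7% confidence bounds, in either direction; inactive = both scores lie inside the 99.7% bounds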
# M1 antagonist – M1 muscarinic receptor (rat) antagonism | P08482 | CHO-M1 cells, Fluo-4 calcium, ACh EC80 antagonist mode; hits give low values | B-score at 10 µM | hit rate 3.4% among 64,000 | AID 628;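 active = calcium fluorescence response, raw or row-and-column corrected B-score, differing from the plate sample mean either way at a set confidence level, mostly lower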
# Target sequence (P08482 whole entry, looked up): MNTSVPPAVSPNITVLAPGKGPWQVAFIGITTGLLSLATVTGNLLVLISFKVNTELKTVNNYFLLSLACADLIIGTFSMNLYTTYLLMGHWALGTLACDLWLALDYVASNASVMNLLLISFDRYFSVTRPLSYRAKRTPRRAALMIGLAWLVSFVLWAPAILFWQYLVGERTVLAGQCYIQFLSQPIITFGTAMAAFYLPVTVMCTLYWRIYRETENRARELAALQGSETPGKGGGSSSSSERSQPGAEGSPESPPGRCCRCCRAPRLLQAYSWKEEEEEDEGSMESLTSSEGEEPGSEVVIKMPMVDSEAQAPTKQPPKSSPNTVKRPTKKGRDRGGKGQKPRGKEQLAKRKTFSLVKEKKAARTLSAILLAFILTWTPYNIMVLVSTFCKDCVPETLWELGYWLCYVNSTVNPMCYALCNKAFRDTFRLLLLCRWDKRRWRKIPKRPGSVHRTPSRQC
# M1 agonist – activates the M1 muscarinic receptor; CHO-M1 cells, Fluo-4 calcium fluorescence, agonist mode; hits give high values; hit rate 3% among 64,000; B-score at 10 µM;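 active = fluorescence rise, raw or as B-score row- and column-corrected plate score, outside the 99.7% band of its plate's samples, either direction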
# HEK293 NFkB inh – lowers PMA/ionomycin-induced NF-kB signal in HEK293 cells. inhibition, % at 3 µM. HEK-293 NF-kB luciferase reporter, luminescence. hit rate 0.21% among 62,000;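 active = inhibition above the mean of all tested compounds plus 3 SD, cut at about 40% in these data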
#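 System – HEK-293 cells with stable firefly luciferase reporter driven by four HIV NF-kB elements · Doses – one dose, 3 µM · Schedule – 1 h compound pre-incubation, 16 h PMA/ionomycin at 37 °C · Technique – luminescence from luciferase substrate reagent · Measure – percent inhibition normalized per plate to DMSO and reference-inhibitor controls · Replicates – tested once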
# D1 mod – D1 dopamine receptor (human) allosteric modulation; AID 641; B-score at 10 µM; P21728; HEK293 D1, CRE-luciferase, dopamine EC30 potentiation; actives deviate in either direction; hit rate 5.9% among 58,000;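 active = luminescence count or its row- and column-corrected plate score outside the 99.7% band of the plate's sample wells, on either side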
# BAP1 inh – inhibitors of human BAP1 deubiquitinase. recombinant BAP1, Ub-AMC hydrolysis fluorescence kinetic; hits give low values. calls only at 20 µM. hit rate 0.48% among 72,000. AID 436;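 active = activity remaining at or below 50% of control, provided the compound also passes the data quality filters; inactive = the rest, including low values that fail the filters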
# M1 ag confirm – rat M1 muscarinic agonism, confirmation. shares compounds with M1 agonist. CHO-M1 cells, Fluo-4 calcium fluorescence, agonist mode; actives lie on both sides. fluorescence change (max-min) at 10 µM. hit rate 19% among 1,700;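 active = fluorescence change differs from the solvent-only DMSO control mean at a set confidence level in both duplicate runs; inconclusive = differs from solvent-only control mean in just one of two runs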;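 note: an EC20 dose of acetylcholine follows compound addition during the same imaging run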
# M4 agonist ctr – activates rat M4 receptor in counter-screen for M1 agonists; CHO M4/Gqi5 cells, Fluo-4 calcium fluorescence, agonist mode; actives lie on both sides; AID 1741; shares compounds with M1 agonist; hit rate 9% among 1,700; fluorescence change (max-min) at 10 µM;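 active = fluorescence change differing from the plate's solvent-only control wells at 99.7% confidence in both duplicates, whether higher or lower; inconclusive = differs from solvent controls in only one of two duplicates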
# Numbers stand for hits; . = inactive; ? = inconclusive; / = no result given.
SMILES,hDAT+cocaine,M1 antagonist,M1 agonist,HEK293 NFkB inh,D1 mod,BAP1 inh,M1 ag confirm,M4 agonist ctr
Cc1ccc(C)c(N2CCN(C(=O)CN(C)S(=O)(=O)c3ccc4c(c3)CCC(=O)N4)CC2)c1,.,.,2.27,.,/,.,?,.
O=C(Oc1ccc(-c2ccccc2)cc1)c1ccc([N+](=O)[O-])cc1,/,/,/,/,/,.,/,/
Cc1ccc(C)c2[nH]c(=O)c(CCNC(=O)c3cc4ccccc4o3)cc12,.,.,2.9,.,.,.,?,.
CCOc1cc(-c2cc(-c3ccccc3)nc(N)c2C#N)ccc1O,.,/,/,/,/,/,/,/
CCOC(=O)c1c(NC(=O)c2cc(=O)c3ccccc3o2)sc2c1CCC2,/,/,/,/,/,.,/,/
Cc1ccc(C(=O)C2=C(O)C(=O)N(c3ncccn3)C2c2cccc(Cl)c2)o1 (centres undefined),/,.,.,/,/,.,/,/
OCCCc1nc2n(n1)C(c1ccccc1)C=C(c1ccccc1)N2 (centres undefined),.,.,12,.,.,.,74,.
COc1ccc(CNC(=O)Cc2nn(C)c(=O)c3ccccc23)cc1,.,.,11,.,.,.,.,.
O=C(NCC1CCCO1)C1CCCN1C(=O)NC1CCCCC1 (centres undefined),.,.,.,.,.,.,/,/
COc1ccccc1NC(=O)CC1C(=O)NCCN1C(=O)Nc1ccc(Cl)c(Cl)c1 (centres undefined),.,.,-2.1,.,.,.,?,?
COc1cc2ccccc2cc1C(=O)Nc1ccc(N2CCN(C)CC2)cc1,.,-8,5.9,.,.,.,-24,.
CCN(CC)CCNc1ccnc2c1ccc1nsnc12,/,/,/,/,/,.,/,/
Cc1ccc2c(C)nc(Nc3nc(CSc4nnnn4-c4ccccc4)cc(=O)[nH]3)nc2c1,.,.,8.6,.,.,.,.,.
CN(CCCC(=O)Nc1ccncc1)S(=O)(=O)c1ccc(Cl)cc1,.,.,4.1,.,.,.,.,.
CCN(CC)CCCNC(=O)c1cc(-c2ccc(O)cc2)on1,.,.,.,.,.,.,/,/
O=C(Cn1nnc(-c2ccccc2)n1)OCc1csc(-c2ccccc2)n1,.,.,14,.,.,.,.,.
CCCOC(=O)C1=C(C)NC2=C(C(=O)CCC2)C1c1cccc2ccccc12 (centres undefined),/,/,/,/,/,.,/,/
COC(=O)c1c(NC(=O)CSc2n[nH]c(N)n2)sc(C)c1C,.,.,.,.,.,.,/,/
O=C(Cc1ccc(Cl)cc1)Nc1nc2ccccc2[nH]1,.,/,/,/,/,/,/,/
CS(=O)(=O)N1CCN(CC2CC3C=CC2C3)CC1 (centres undefined),.,-6.8,37,.,.,.,208,.
COc1cc2[nH]c(=O)n(CCCCCC(=O)N3CCN(c4ccccn4)CC3)c(=O)c2cc1OC,.,.,7.2,.,.,.,.,.
COc1cccc(CNn2c(-c3cccc(C)c3)nc3ccccc3c2=O)c1O,.,.,8.6,.,.,.,?,.
CC(=O)N1CCN(C(=S)c2ccc(-c3ccccc3Cl)o2)CC1,/,/,/,/,/,.,/,/
CCCC(=O)Nc1nc2c(OC)ccc(OC)c2s1,.,.,.,.,.,.,/,/
CCOc1ccc(S(=O)(=O)N2CCN(c3ccccc3OC)CC2)c2cccnc12,.,.,5.19,.,/,.,.,.
SMILES,hDAT+cocaine,M1 antagonist,M1 agonist,HEK293 NFkB inh,D1 mod,BAP1 inh,M1 ag confirm,M4 agonist ctr
O=C(NCCc1ccc(Cl)cc1)C1CCN(S(=O)(=O)N2CCCCC2)CC1,.,.,1.9,.,.,.,?,.
CCCc1nc(SCC(=O)c2ccccc2)c2c(=O)n(C)c(=O)n(C)c2n1,.,/,/,/,/,/,/,/
CCCn1c(NCc2ccco2)nc2c1c(=O)n(C)c(=O)n2C,.,/,/,/,/,/,/,/
CCOC(=O)C1CCCN(c2ncnc3c2oc2ccccc23)C1 (centres undefined),.,-3.3,4.2,.,.,.,.,.
CCOC(=O)N1CCN(C(=O)c2ccc3c(=O)n(Cc4ccccc4)c(=S)[nH]c3c2)CC1,.,.,4.6,.,.,.,?,?
O=C(Nc1ccccc1C(=O)NC(Cc1c[nH]c2ccccc12)C(=O)O)c1ccco1 (centres undefined),.,.,-2.6,.,.,.,-28,.
